ChEMBL document CHEMBL1140253, “Synthesis of functionalized acetophenones as protein tyrosine phosphatase 1B inhibitors” (Bioorg Med Chem Lett, 2005)

Molecular target: Tyrosine-protein phosphatase non-receptor type 1 (Mus musculus) (UniProt P35821)
Test: (§1) In vitro inhibitory activity against PTP1B at 100 uM 10 min incubation
Outline: (§2)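 p-Nitrophenylphosphate (10 mM) as substrate in 50 mM HEPES buffer, pH 7, with 1 mM EDTA and DTT. Compounds tested at 100 µM, with sodium vanadate as reference control. Result given as percent inhibition of phosphatase activity, mean of three independent experiments.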

SODIUM ORTHOVANAD was tested. Which inhibition did it give?
Its inhibition is 56.2%.

Molecular target: T1, Tyrosine-protein phosphatase non-receptor type 1 (Mus musculus) (UniProt P35821)
T1 sequence (whole entry): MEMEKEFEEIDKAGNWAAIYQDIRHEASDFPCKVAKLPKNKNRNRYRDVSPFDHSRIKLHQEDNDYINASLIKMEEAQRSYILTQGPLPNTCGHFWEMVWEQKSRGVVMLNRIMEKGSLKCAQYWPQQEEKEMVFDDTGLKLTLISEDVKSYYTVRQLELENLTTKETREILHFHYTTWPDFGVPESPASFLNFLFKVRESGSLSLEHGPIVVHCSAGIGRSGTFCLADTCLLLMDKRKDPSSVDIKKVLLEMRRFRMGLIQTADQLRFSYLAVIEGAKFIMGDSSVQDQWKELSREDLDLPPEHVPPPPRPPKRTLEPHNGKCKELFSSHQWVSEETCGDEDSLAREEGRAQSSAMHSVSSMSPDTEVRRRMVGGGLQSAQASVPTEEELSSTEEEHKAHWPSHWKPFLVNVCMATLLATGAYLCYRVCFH
Test: as §1
Outline: as §2

For N#CCOc1ccc(/C(O)=C/C(=O)c2ccc(F)cc2)c(O)c1, which inhibition is on record?
Its inhibition is “No inhibition”.

With CC(=O)c1ccc(OCC#N)cc1OC(=O)c1ccc(F)cc1 as the molecule, how does the inhibition read?
The inhibition was “No inhibition”.

With CC(=O)c1ccc2occc2c1OC(=O)c1ccc(C(F)(F)F)cc1 as the molecule, how does the inhibition read?
Its inhibition is 32.4%.

How did the inhibition turn out when CC(=O)c1ccc(OCC2CO2)cc1O (stereo not drawn) was run?
The inhibition was 22.4%.

CC(=O)c1ccc(OCC#N)cc1OC(=O)c1ccccc1 was tested. Which inhibition did it give?
Its inhibition is 12.8%.

Which inhibition does the source give for C=CCOc1ccc(C(C)=O)c(O)c1 here?
Its inhibition is “No inhibition”.

How did the inhibition turn out when COc1ccc(C(=O)Oc2cc3occc3cc2C(C)=O)cc1OC was run?
The inhibition was “No inhibition”.

For CC(=O)c1ccc(OCC#N)cc1O, which inhibition is on record?
The inhibition was 22.4%.

With CC(=O)c1cc2ccoc2cc1O as the molecule, how does the inhibition read?
Its inhibition is 19.1%.

CC(=O)c1ccc2occc2c1OC(=O)c1ccc(Cl)c(Cl)c1 was tested. Which inhibition did it give?
The inhibition was 54.1%.

COc1ccc(C(=O)Oc2cc3occc3cc2C(C)=O)cc1 was tested. Which inhibition did it give?
The inhibition was 13.5%.

For O=C(/C=C(\O)c1ccc(OCCc2ccccc2)cc1O)c1ccc(F)cc1, which inhibition is on record?
Its inhibition is “No inhibition”.

COc1cccc(C(=O)Oc2cc3occc3cc2C(C)=O)c1 was tested. Which inhibition did it give?
The inhibition was 8.1%.

How did the inhibition turn out when CC(=O)c1cc2ccoc2cc1OC(=O)c1ccccc1 was run?
Its inhibition is “No inhibition”.

How did the inhibition turn out when CC(=O)c1ccc2occc2c1O was run?
Its inhibition is “No inhibition”.

For CC(=O)c1ccc(OCCO)cc1O, which inhibition is on record?
Its inhibition is “No inhibition”.

With CC(=O)c1ccc2occc2c1OC(=O)c1ccccc1 as the molecule, how does the inhibition read?
The inhibition was 43.2%.

N#CCOc1ccc(/C(O)=C/C(=O)c2ccccc2)c(O)c1 was tested. Which inhibition did it give?
The inhibition was “No inhibition”.

With CC(=O)c1ccc(OCCc2ccccc2)cc1O as the molecule, how does the inhibition read?
Its inhibition is 38.6%.

How did the inhibition turn out when O=C(/C=C(\O)c1ccc2occc2c1O)c1ccc(C(F)(F)F)cc1 was run?
Its inhibition is “No inhibition”.

How did the inhibition turn out when CC(=O)c1cc2ccoc2cc1OC(=O)c1ccc2c(c1)OCO2 was run?
Its inhibition is 34%.

With CC(=O)c1ccc(OCCc2ccccc2)cc1OC(=O)c1ccc(F)cc1 as the molecule, how does the inhibition read?
Its inhibition is “No inhibition”.
